Data set [1] can be described thus: Inhibition of Leishmania donovani NMT using p60 SRC(2 to […]) as substrate by CPM dye based fluorescence assay.
In data set [2] the test system is Leishmania donovani. Description: Antileishmanial activity against Leishmania donovani MHOM/ET/67/HU3 intracellular amastigotes measured after 72 hrs by alamar blue dye based fluorescence assay. It is filed as functional, organism-based. Conditions: MHOM/ET/67/HU3, 72 h. A digest of the protocol:
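Ex vivo L. donovani LV9 amastigotes, kept by serial passage in Rag-2−/− mice, isolated from infected spleens by homogenization and saponin lysis. Plated at 4 × 10⁵ per well in RPMI with 20% heat-inactivated FCS, adenine, 20 mM MES (pH 5.5), hemin, biopterin and biotin.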
(In general: The colour change of resazurin is a common sign of viable cells or microbes.)

Data set [3] relates to Leishmania donovani. Description: Effect on total NMT expression in Leishmania donovani MHOM/ET/67/HU3 intracellular amastigotes after 12 hrs in presence of YnMyr by Western blot analysis. It is filed as ADME, organism-based. A digest of the protocol: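 Amastigotes from spleens of Rag-2−/− mice, isolated by saponin lysis, seeded at 7.5 × 10⁷/mL in RPMI/10% FCS with inhibitor for 1 h at 37 °C. Then resuspended in fresh medium with inhibitor plus YnMyr (50 μM final) for 12 h. Lysates were click-labelled and run on SDS-PAGE, then immunoblotted with anti-LdNMT antibody.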
On the technique in general: A western blot detects proteins with antibodies after separation by electrophoresis.

As to `CN1CCC(N(C)c2nc(N(C)CCC#N)c3ccccc3n2)C1` (stereo not drawn), half-maximal inhibition in data set [1] (IC50) was put at 9.5 µM. Besides, the midpoint of the response in the data set with Leishmania donovani [2], the EC50, lay at 6.6 µM. Also, the Activity entry with Leishmania donovani [3] is on record as “Non-Toxic”.

(Values after ChEMBL document CHEMBL4610124, “Novel Thienopyrimidine Inhibitors of Leishmania N-Myristoyltransferase with On-Target Activity in Intracellular Amastigotes” (J Med Chem, 2020).)
